Measurements taken from ChEMBL document CHEMBL1132247, “Synthesis and nicotinic acetylcholine receptor in vivo binding properties of 2-fluoro-3-[2(S)-2-azetidinylmethoxy]pyridine: a new positron emission tomography ligand for nicotinic receptors” (J Med Chem, 1999).
Values belong to the molecule of their own block, whether it stands above or below them.

Columns and labels:
Rattus norvegicus [1] = organism: Rattus norvegicus; test: Biodistribution in rat cerebellum, expressed as percent I.D./g tissue; assay type: ADME, organism-based; conditions: in vivo
How it was run: (§1)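 Male Sprague–Dawley rats (190–200 g) received 30 μCi (1.1 MBq) of the 18F-labelled tracer i.v. into a tail vein, formulated in physiological saline and given within 15 min of end of synthesis. Rats were decapitated at selected times, and the brain was removed and dissected on ice. Regions were weighed and gamma-counted alongside injected-dose aliquots, and values were expressed as % I.D./g tissue.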

Rattus norvegicus [2] = organism: Rattus norvegicus; test: Biodistribution in rat superior coliculus, expressed as percent I.D./g tissue; assay type: ADME, organism-based; conditions: in vivo; how it was run: as §1
Rattus norvegicus [3] = organism: Rattus norvegicus; test: Biodistribution in rat thalamus, expressed as percent I.D./g tissue; assay type: ADME, organism-based; conditions: in vivo; how it was run: as §1
[4] = molecular target: Neuronal acetylcholine receptor; alpha4/beta2 (Homo sapiens, UniProt P17787+P43681); test: Binding affinity against human Nicotinic acetylcholine receptor alpha4-beta2
Chain of Neuronal acetylcholine receptor; alpha4/beta2 (P17787 whole entry): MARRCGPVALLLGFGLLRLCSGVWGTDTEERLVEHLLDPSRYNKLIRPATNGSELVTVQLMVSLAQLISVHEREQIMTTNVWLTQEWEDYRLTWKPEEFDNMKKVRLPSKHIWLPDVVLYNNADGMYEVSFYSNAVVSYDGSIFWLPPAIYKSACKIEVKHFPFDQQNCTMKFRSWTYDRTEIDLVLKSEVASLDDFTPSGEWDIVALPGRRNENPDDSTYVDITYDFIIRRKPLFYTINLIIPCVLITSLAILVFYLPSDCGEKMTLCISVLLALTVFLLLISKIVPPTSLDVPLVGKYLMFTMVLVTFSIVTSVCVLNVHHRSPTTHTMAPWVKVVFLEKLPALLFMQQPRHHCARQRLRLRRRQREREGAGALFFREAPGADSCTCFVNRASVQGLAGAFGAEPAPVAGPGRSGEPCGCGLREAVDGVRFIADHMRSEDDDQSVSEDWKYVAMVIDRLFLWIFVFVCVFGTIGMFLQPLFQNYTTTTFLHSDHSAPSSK
Chain of Neuronal acetylcholine receptor; alpha4/beta2 (P43681 whole entry): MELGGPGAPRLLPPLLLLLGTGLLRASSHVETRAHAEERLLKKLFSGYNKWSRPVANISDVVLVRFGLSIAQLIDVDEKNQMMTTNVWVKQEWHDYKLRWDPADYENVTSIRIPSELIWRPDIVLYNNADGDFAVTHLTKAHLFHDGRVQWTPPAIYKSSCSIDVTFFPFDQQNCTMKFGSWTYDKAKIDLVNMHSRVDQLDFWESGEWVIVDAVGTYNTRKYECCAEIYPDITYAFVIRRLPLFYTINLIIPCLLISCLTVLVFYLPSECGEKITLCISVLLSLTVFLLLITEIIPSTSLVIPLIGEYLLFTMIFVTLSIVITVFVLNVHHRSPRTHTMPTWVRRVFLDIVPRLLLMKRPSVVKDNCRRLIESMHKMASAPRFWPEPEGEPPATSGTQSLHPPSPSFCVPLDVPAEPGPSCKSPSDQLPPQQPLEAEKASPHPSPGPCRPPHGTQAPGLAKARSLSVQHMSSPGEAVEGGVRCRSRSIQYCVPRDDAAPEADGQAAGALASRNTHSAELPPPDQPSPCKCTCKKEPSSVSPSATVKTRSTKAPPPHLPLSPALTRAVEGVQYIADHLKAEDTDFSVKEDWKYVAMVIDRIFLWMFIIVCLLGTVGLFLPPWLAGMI

[5] = Binding affinity towards human Nicotinic acetylcholine receptor was determined using [3H]-cytisine
[6] = Binding affinity towards human Nicotinic acetylcholine receptor was determined using [3H]epibatidine

Biodistribution (Rattus norvegicus [1]): 0.2%
Biodistribution (Rattus norvegicus [2]): 0.6%
Biodistribution (Rattus norvegicus [3]): 0.9%
Structure (SMILES): CN1C2CCCC1CC(NC(=O)c1nn(C)c3ccccc13)C2 (stereo not drawn) [GRANISETRON]

Structure (SMILES): c1cncc(OC[C@@H]2CCN2)c1
Ki [4]: 0.05 nM

Structure (SMILES): Clc1ccc(C2CC3CCC2N3)cn1 (stereo not drawn) [EPIBATIDINE]
Biodistribution (Rattus norvegicus [1]): 0.2%
Biodistribution (Rattus norvegicus [2]): 0.2%
Biodistribution (Rattus norvegicus [3]): 0.2%

Structure (SMILES): CNC(=O)Oc1ccc2c(c1)[C@]1(C)CCN(C)[C@@H]1N2C [PHYSOSTIGMINE]
Biodistribution (Rattus norvegicus [1]): 0.2%
Biodistribution (Rattus norvegicus [2]): 0.4%
Biodistribution (Rattus norvegicus [3]): 0.5%

Structure (SMILES): O=c1cccc2n1CC1CNC[C@H]2C1 (single isomer, unassigned) [CYTISINICLINE]
Biodistribution (Rattus norvegicus [1]): 0.2%
Biodistribution (Rattus norvegicus [2]): 0.2%
Biodistribution (Rattus norvegicus [3]): 0.2%

Structure (SMILES): Fc1ncccc1OC[C@@H]1CCN1
Biodistribution (Rattus norvegicus [1]): 0.2%
Biodistribution (Rattus norvegicus [2]): 0.2%
Biodistribution (Rattus norvegicus [3]): 0.3%
Ki [5]: 0.048 nM
Ki [6]: 0.046 nM
